Source: PubChem
RGS4 act – RGS4 potentiation or activation. B-score at 10 µM. AID 463111. 310,000 compounds, 0.92% hits. HEK293 M3R/inducible RGS4, carbachol calcium flux Fluo4; stronger effect = lower value;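 active means B-score of the integrated calcium signal more than 4 SD below the library mean, with starting fluorescence not abnormally high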;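 further: negative B-score means reduced calcium response which marks RGS4 activation or potentiation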
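Detection: kinetic calcium fluorescence imaging with Fluo4-AM dye, 2 µM / Material: HEK293 cells with stable M3R and inducible RGS4 / Schedule: recording 10 s baseline at 1 Hz, 100 s post-agonist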
RGS4 block – inhibitors of human RGS4. HEK293 M3R/RGS4 inducible, Fluo-4 calcium flux; stronger effect = higher value; triggered by carbachol at its EC20. B-score at 10 µM. 310,000 compounds, 0.45% hits;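 active means B-score, a plate-corrected calcium signal, over three deviations above library mean, with baseline fluorescence within five deviations of library mean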;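 further: RGS4 expression induced by doxycycline in cells with stable M3 receptor; B-score is computed from the integrated fluorescence ratio over baseline after carbachol; higher B-score means a larger calcium signal and so more RGS4 inhibition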
Target sequence (P49798 whole entry, looked up): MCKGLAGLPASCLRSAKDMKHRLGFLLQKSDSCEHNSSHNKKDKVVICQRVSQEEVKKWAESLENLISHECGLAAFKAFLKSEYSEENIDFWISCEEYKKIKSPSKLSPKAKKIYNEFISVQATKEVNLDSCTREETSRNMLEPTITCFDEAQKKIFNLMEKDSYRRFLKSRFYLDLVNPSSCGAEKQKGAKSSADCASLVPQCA
MrgX1 antagonist – human MrgX1 receptor antagonism, primary screen; MRGX1-HEK293 calcium flux, Fluo-4, BAM8-22 antagonism; stronger effect = lower value; B-score at 10 µM; 310,000 compounds, 1.3% hits;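 active means calcium-response B-score plate-corrected more than 3 library SD below zero, starting fluorescence within 5 deviations, no agonist response on first addition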;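 further: peak minus trough fluorescence over baseline after final BAM8-22 challenge near maximal dose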
Target sequence (Q96LB2 whole entry, looked up): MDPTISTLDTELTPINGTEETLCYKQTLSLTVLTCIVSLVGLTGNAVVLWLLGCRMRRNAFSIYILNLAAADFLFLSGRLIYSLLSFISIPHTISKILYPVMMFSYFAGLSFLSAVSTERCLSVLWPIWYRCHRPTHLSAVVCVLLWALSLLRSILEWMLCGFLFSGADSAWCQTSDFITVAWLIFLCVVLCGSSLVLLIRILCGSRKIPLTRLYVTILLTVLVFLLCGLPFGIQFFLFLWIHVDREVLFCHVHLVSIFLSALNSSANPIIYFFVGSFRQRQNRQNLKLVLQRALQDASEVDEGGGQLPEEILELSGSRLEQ
MrgX1 ag – activates human MrgX1 receptor signaling | MrgX1-HEK293 cells, Fluo-4 calcium fluorescence, agonist mode; stronger effect = higher value | Q96LB2 | 310,000 compounds, 0.44% hits | B-score at 10 µM;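 active means calcium response B-score plate-corrected fluorescence ratio at least 3 library SD, with starting fluorescence B-score inside 5 SD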
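Material: HEK293 cells stably expressing human MrgX1 receptor | Quantity: 15,000 cells per well | Times: Cells plated overnight, dye loaded 0.5 h 37 °C, 0.5 h room temperature | Measured by: Kinetic Fluo-4 NW fluorescence of intracellular calcium | Control set: Positive and negative controls per plate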
MrgX1 allo act – human MrgX1 positive allosteric modulation, primary screen | MrgX1-HEK293, Fluo-4 calcium flux, FDSS; stronger effect = higher value | AID 588675 | B-score at 10 µM | Q96LB2 | 310,000 compounds, 0.63% hits;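 active means plate-corrected calcium response at least 3 library SD above typical, normal starting fluorescence, not activating the receptor alone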;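 further: compound read alongside a low EC10 to EC30 dose of BAM8-22 agonist; peak minus trough fluorescence over baseline measured at the second addition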
RGS4 activ val – RGS4 activation, validation assay. shares compounds with RGS4 act. HEK293 M3R/RGS4 inducible, carbachol calcium flux Fluo4. inhibition, % at 10 µM. 1,100 compounds, 89% hits;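 active means inhibition above 3 SD of the buffer control wells, cut at about 41% in these data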;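 further: signal is the integrated peak-minus-minimum Fluo4 fluorescence over baseline ratio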
RGS4 act ctr – RGS4 activator counter-screen hit in non-induced cells. shares compounds with RGS4 act. 1,100 compounds, 82% hits. HEK293 M3R non-induced RGS4, Fluo4 calcium flux; after carbachol challenge at its EC90. inhibition, % at 10 µM;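 active means inhibition exceeding 3 SD of buffer-only control wells, cut at about 26% in these data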;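 further: percent drop in integrated peak-minus-baseline over baseline Fluo4 ratio after carbachol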
* marks the source's active call; other numbers are inactive results; i = inactive; nt = not tested or not shown; ! = repeats disagree. Shown are actives, neighbours in structure and some others; about 3.5% of the full set was active somewhere.

SMILES	RGS4 act	RGS4 block	MrgX1 antagonist	MrgX1 ag	MrgX1 allo act	RGS4 activ val	RGS4 act ctr
Cn1c(SCc2c(Cl)cccc2Cl)nnc1-c1cccs1	-12*	i	i	i	i	74*	84*
CCOC(=O)c1cc2cc(OCc3ccccc3)ccc2nc1C	-11*	i	i	i	i	78*	76*
Cc1ccc(CCNC(=O)CN2C(=O)COc3ccc(S(=O)(=O)N4CCOCC4)cc32)cc1	i	i	i	i	i	nt	nt
Cc1cc(C)n(-c2ccc(C(=O)Nc3ccc(C)c(S(=O)(=O)N4CCOCC4)c3)cc2)n1	-8.1*	i	i	i	i	89*	57*
Cc1ccc(NS(=O)(=O)c2cc(Br)cnc2N)cc1C	-8*	i	i	i	i	94*	94*
C[n+]1cccc(O)c1SCc1ccccc1	i	i	i	i	i	nt	nt
CCCCOc1ccc(S(=O)(=O)n2c(C)nc3ccccc32)cc1	-8.3*	i	i	i	i	93*	96*
COc1ccc(S(=O)(=O)N2CCCCC2)cc1NC(=O)C1COc2ccccc2O1 (stereo not drawn)	-13*	i	i	i	i	74*	84*
Cc1c(C(=O)OCC(C)(C)CN(C)C)oc2ccccc12	i	i	i	i	i	nt	nt
Cc1ccc(NC(=O)c2cnc(N3CCN(c4ccccn4)CC3)c3ccccc23)c(Br)c1	-11*	i	i	i	i	91*	76*
Cc1ccc(OCC(O)Cn2c3ccccc3c3ccccc32)cc1 (stereo not drawn)	i	i	i	i	i	nt	nt
Cc1cc(C)c2nc3nc(C)c(C)cc3c(N)c2c1	-9.3*	i	nt	nt	nt	90*	65*
c1ccc(Cn2c(CN3CCCC3)nc3ccccc32)cc1	-8.5*	i	i	i	i	0	84*
Cc1ccc(F)cc1CNC(=O)C1CCC(=O)N(C2CC2)C1 (stereo not drawn)	i	i	i	i	i	nt	nt
CCCOc1ccc(C(=O)NCc2ccco2)cc1	i	i	i	i	i	nt	nt
CNCCCCOc1ccccc1-c1ccccc1	-8.8*	i	i	i	i	85*	84*
O=C(COC(=O)C1CCN(c2ccc(C(F)(F)F)cn2)CC1)c1ccc(Cl)cc1	-7.8*	i	i	i	i	76*	31*
CCOC(=O)c1oc2ccc(CNC3CCCCC3)c(Cl)c2c1C	-7.8*	i	i	i	i	94*	92*
CCCc1ccc(-c2cc(C(=O)N3CCN(c4ccccn4)CC3)c3ccccc3n2)cc1	-12*	i	i	i	i	52*	0
Cn1c(-c2ccccc2F)cc2onc(-c3ccccc3)c2c1=O	nt	nt	i	i	i	nt	nt
COc1ccccc1/C=C(\NC(=O)c1ccccc1)C(=O)NCc1ccco1	i	i	i	i	i	nt	nt
CC1CCCN(CCCCOc2cccc(Br)c2)C1 (stereo not drawn)	-7.5*	i	i	i	i	92*	64*
COc1ccc(C(CNc2nc(-c3cccnc3)nc3ccccc23)N(C)C)cc1 (stereo not drawn)	-9.3*	i	i	i	i	60*	84*
O=C(OCC(=O)N1CCc2ccccc21)c1c2c(nc3ccccc13)CCCCC2	-9.4*	i	i	i	i	83*	44*
CCCCCCCOC(=O)c1ccc(OC(=O)c2cccnc2)cc1	-8.4*	i	i	i	i	90*	59*
SMILES	RGS4 act	RGS4 block	MrgX1 antagonist	MrgX1 ag	MrgX1 allo act	RGS4 activ val	RGS4 act ctr
N#C/C(=C/c1ccccc1)C(=O)NCc1ccccc1	i	i	i	i	i	nt	nt
Nc1ncnc2c1ncn2C1O[C@H](CO)[C@@H](O)[C@@H]1O (stereo partly drawn)	nt	nt	i	i	i	nt	nt
COc1ccc(NC(=O)CN(C)C(=O)c2cc(-c3ccc(OC)cc3)nc3ccccc23)cc1	-8.1*	i	i	i	i	54*	84*
COc1ccc(-c2nc(-c3ccc(O)cc3O)cs2)cc1OC	-11*	i	nt	nt	nt	78*	51*
CC1CC(C)CN(S(=O)(=O)c2ccc3c(c2)oc(=O)n3CC(=O)NCCCOC(C)C)C1 (stereo not drawn)	i	i	i	i	i	nt	nt
CNc1ccc(C(O)(C(F)(F)F)C(F)(F)F)cc1C(O)(C(F)(F)F)C(F)(F)F	-8.2*	i	i	i	i	90*	69*
O=S(=O)(Nc1ccccc1)c1ccc(-c2csnn2)cc1	-8.4*	i	i	i	i	63*	84*
CN(C)C(=O)CSc1nnc(-c2cc(-c3cccs3)nc3ccccc23)o1	-8.3*	i	i	i	i	76*	45*
Cc1cc(C)n2ncc(C(=O)Nc3ccc4c(c3)OCO4)c2n1	i	i	i	i	i	nt	nt
COc1cccc(OC)c1OCCCCN1CCC(Cc2ccccc2)CC1	i	i	i	i	i	nt	nt
Cc1ccc(NC(=O)CCNC(=O)c2ccc(Cl)cc2)nc1	i	i	i	i	i	nt	nt
Cc1ccc(C)c(Oc2cc(NN3CCCCC3)c([N+](=O)[O-])cc2[N+](=O)[O-])c1	i	i	i	i	i	nt	nt
C=CCn1c(SCCCCCC)nc(O)cc1=O	i	i	i	i	i	nt	nt
O=C(NCC1CCN(c2ccc(S(=O)(=O)N3CCOCC3)cc2)CC1)c1cccc(Cl)c1	-8.1*	i	i	i	i	90*	92*
CCOc1cc(-c2cc(-c3ccc(C)o3)nc(N)c2C#N)ccc1O	i	i	i	i	i	nt	nt
c1ccc(Cn2nnc3c(N4CCCC4)ncnc32)cc1	i	i	i	i	i	nt	nt
CN(CC#CC(O)(c1ccccc1)c1ccccc1)C(C)(C)C	-10*	i	i	i	i	94*	91*
CCOc1ccccc1NC(=O)C1C2CCC3C(CCC21)C3(Cl)Cl (stereo not drawn)	-7.9*	i	i	i	i	0	0
